Values after ≈ are worked out from the molar mass of the structure shown.
Experiments:
[1] = tested on: Mycolicibacterium smegmatis; test: Antimycobacterial activity against Mycobacterium smegmatis; assay type: functional
[2] = tested on: Mycobacterium tuberculosis; test: Antimycobacterial activity against Mycobacterium tuberculosis H37Rv ATCC 27294 assessed as inhibition of bacterial growth under GAST medium condition after 7 to 14 days by broth microdilution method; assay type: functional; settings: time 7-14 day
Outline: (§1)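 Mtb H37Rv ATCC 27294 by broth microdilution in GAST or 7H9 base with 5 g/L BSA fraction V, 0.8 g/L NaCl and 0.05% tyloxapol. Carbon source was 20 mM glycerol/10 mM glucose or 0.05 mM sodium palmitate. Compounds came from DMSO stocks with DMSO-only controls. Inoculum was 10⁴-10⁵ cells; growth was read at 7 and 14 days. MIC is the concentration giving >99% growth inhibition; runs were in triplicate.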

[3] = tested on: Mycobacterium tuberculosis; test: Antimycobacterial activity against Mycobacterium tuberculosis H37Rv ATCC 27294 assessed as inhibition of bacterial growth under 7H9 medium condition after 7 to 14 days by broth microdilution method; assay type: functional; settings: time 7-14 day; outline: as §1
[4] = tested on: Mycobacterium tuberculosis; test: Antimycobacterial activity against Mycobacterium tuberculosis H37Rv ATCC 27294 assessed as inhibition of bacterial growth under 7H9 medium condition after 7 to 14 days in presence of palmitate by broth microdilution method; assay type: functional; settings: time 7-14 day; outline: as §1
[5] = molecular target: T1, Medium/long-chain-fatty-acid--CoA/3-oxocholest-4-en-26-oate--CoA ligase (Mycobacterium tuberculosis, UniProt P9WQ51); test: Inhibition of Mycobacterium tuberculosis H37Rv FACL19 Spectra expressed in Escherichia coli BL21(DE3) cells assessed as cleavage of MEsG by spectroscopic analysis; settings: read-out: Ki(app)
T1 sequence (P9WQ51 whole entry): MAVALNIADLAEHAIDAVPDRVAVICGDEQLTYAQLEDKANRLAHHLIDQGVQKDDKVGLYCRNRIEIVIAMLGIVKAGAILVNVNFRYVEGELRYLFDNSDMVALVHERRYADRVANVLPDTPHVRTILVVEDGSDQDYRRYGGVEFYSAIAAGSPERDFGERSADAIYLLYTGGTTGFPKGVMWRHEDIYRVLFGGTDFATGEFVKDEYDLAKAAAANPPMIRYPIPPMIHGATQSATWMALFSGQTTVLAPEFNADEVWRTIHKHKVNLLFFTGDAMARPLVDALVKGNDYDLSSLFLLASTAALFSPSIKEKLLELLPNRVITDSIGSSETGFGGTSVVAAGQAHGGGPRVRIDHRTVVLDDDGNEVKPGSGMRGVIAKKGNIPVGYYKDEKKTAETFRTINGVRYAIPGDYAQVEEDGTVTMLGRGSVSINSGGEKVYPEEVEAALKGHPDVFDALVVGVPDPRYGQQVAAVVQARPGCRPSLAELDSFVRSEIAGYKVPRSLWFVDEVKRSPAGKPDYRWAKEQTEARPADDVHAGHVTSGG
Outline: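 FACL19 (0.167 μM) with 250 μM dodecanoic acid in a coupled MesG assay with pyrophosphatase and nucleoside phosphorylase. Buffer was 50 mM Tris·HCl pH 8.0 with 2.5 mM ATP, 5 mM MgCl₂, 0.5 mM DTT and 150 mM hydroxylamine. Apparent Ki came from a Morrison tight-binding fit.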

[6] = molecular target: T2, Long-chain-fatty-acid--AMP ligase FadD28 (Mycobacterium tuberculosis, UniProt P9WQ59); test: Inhibition of Mycobacterium tuberculosis H37Rv FAAL28 Spectra expressed in Escherichia coli BL21(DE3) cells assessed as cleavage of MEsG by spectroscopic analysis; settings: read-out: Ki(app)
T2 sequence (P9WQ59 whole entry): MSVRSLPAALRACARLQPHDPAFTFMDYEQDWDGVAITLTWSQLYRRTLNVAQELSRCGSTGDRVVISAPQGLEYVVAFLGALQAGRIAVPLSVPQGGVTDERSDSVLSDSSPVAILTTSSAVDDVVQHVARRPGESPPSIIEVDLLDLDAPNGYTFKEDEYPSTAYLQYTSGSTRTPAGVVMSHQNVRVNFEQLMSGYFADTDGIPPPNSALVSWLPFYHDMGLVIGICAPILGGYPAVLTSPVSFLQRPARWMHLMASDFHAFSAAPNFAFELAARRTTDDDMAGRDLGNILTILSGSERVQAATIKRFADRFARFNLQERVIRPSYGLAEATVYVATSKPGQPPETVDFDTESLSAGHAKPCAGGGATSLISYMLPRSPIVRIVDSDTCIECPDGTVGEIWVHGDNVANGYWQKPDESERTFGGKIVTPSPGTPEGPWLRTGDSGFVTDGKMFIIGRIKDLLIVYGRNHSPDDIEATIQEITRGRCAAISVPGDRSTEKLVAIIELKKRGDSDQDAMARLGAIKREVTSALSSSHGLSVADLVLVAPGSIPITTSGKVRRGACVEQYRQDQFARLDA
Outline: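 Coupled continuous assay with pyrophosphatase (0.04 U) and nucleoside phosphorylase (0.1 U), using 0.45 μM FAAL28 and 33 μM tetradecanoic acid. Buffer was 50 mM Tris·HCl pH 8.0 with 2.5 mM ATP, 5 mM MgCl₂, 0.5 mM DTT, 150 mM hydroxylamine and 0.2 mM MesG. Apparent Ki came from a Morrison equation fit.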

Vero = test: Cytotoxicity against African green monkey Vero cells assessed as reduction in cell viability after 72 hrs by MTT assay; assay type: cell-based; settings: Chlorocebus sabaeus
Outline: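 Vero cells were seeded at (2.5–5.0) × 10⁴ per well in MEM with 5% FBS and penicillin/streptomycin. Compounds were added from 20 mM DMSO stocks to a final 100 μM. Controls were 0.5% and 50% DMSO, all in triplicate. After 72 h at 37 °C in 5% CO₂, cells got 1 mg/mL MTT for 3 h. Formazan was dissolved in isopropanol and read at 570/650 nm, with viability expressed relative to DMSO control.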

[7] = Inhibition of Mycobacterium tuberculosis PKS13
[8] = molecular target: T2, Long-chain-fatty-acid--AMP ligase FadD28; test: Inhibition of Mycobacterium tuberculosis H37Rv His-tagged FAAL28 expressed in Escherichia coli; settings: read-out: Ki(app)
[9] = molecular target: T1, Medium/long-chain-fatty-acid--CoA/3-oxocholest-4-en-26-oate--CoA ligase; test: Inhibition of Mycobacterium tuberculosis H37Rv His-tagged FACL19 expressed in Escherichia coli; settings: read-out: Ki(app)
[10] = tested on: Mycobacterium tuberculosis; test: Antimycobacterial activity against Mycobacterium tuberculosis H37Rv after 16 hrs; assay type: functional

SMILES	MIC [1] [µM]	MIC [2] [µM]	MIC [3] [µM]	MIC [4] [µM]	Ki [5] [µM]	Ki [6] [µM]	IC50 (Vero) [µM]	IC50 [7] [µM]	Ki [8] [µM]	Ki [9] [µM]	MIC [10] [µM]
CCCCCCCCCCCCOP(=O)(O)OC[C@H]1O[C@@H](n2cnc3c(N)ncnc32)[C@H](O)[C@@H]1O	20 (≈ 10.3 µg/mL)										
CCCCCCCCC[C@@H]1C[C@@H]1C(=O)NS(=O)(=O)OC[C@H]1O[C@@H](n2cnc3c(N)ncnc32)[C@H](O)[C@@H]1O		50 (≈ 27 µg/mL)	> 100	> 100	> 100	69.8	6.1				
Nc1ncnc2c1ncn2[C@@H]1O[C@H](COS(=O)(=O)NC(=O)CCCCCCCCCCOc2ccccc2)[C@@H](O)[C@H]1O		3.13 (≈ 1.9 µg/mL)	50 (≈ 30.3 µg/mL)	50	> 100	0.71	2				
CCCCCC/C=C/CCCC(=O)NS(=O)(=O)OC[C@H]1O[C@@H](n2cnc3c(N)ncnc32)[C@H](O)[C@@H]1O		100 (≈ 52.7 µg/mL)	> 100	> 100	> 100	> 100	16.8				
Cc1cc2oc(=O)cc(-c3cccc(N)c3)c2c(C)c1-c1ccc(CN2CCOCC2)cc1								0.5			
[N-]=[N+]=NCCCCCCCCCCCC(=O)NS(=O)(=O)OC[C@H]1O[C@@H](n2cnc3c(N)ncnc32)[C@H](O)[C@@H]1O		0.19 (≈ 0.108 µg/mL)	12.5 (≈ 7.12 µg/mL)	25	> 100	28.5	5.6				
CCCCOCCOCCOCC(=O)NS(=O)(=O)OC[C@H]1O[C@@H](n2cnc3c(N)ncnc32)[C@H](O)[C@@H]1O		6.25 (≈ 3.43 µg/mL)	> 100	> 100	> 100	> 100	16				
C=CCCCCCCCCC(=O)NS(=O)(=O)OC[C@H]1O[C@@H](n2cnc3c(N)ncnc32)[C@H](O)[C@@H]1O		0.39 (≈ 0.2 µg/mL)	25 (≈ 12.8 µg/mL)	25	> 100	> 100	11.6				
CCCCCCCCC/C=C/C(=O)NS(=O)(=O)OC[C@H]1O[C@@H](n2cnc3c(N)ncnc32)[C@H](O)[C@@H]1O		100 (≈ 52.7 µg/mL)	> 100	> 100	> 100	> 100	10.4				
CCCCCCCCCC(=O)NS(=O)(=O)OC[C@H]1O[C@@H](n2cnc3c(N)ncnc32)[C@H](O)[C@@H]1O		1.56 (≈ 0.781 µg/mL)	100 (≈ 50.1 µg/mL)	> 100	> 100	88	10.1				
CCCCCCCC(=O)NS(=O)(=O)OC[C@H]1O[C@@H](n2cnc3c(N)ncnc32)[C@H](O)[C@@H]1O		12.5 (≈ 5.91 µg/mL)	100 (≈ 47.3 µg/mL)	> 100	> 100	> 100	6				
Nc1ncnc2c1ncn2[C@@H]1O[C@H](COS(=O)(=O)NC(=O)CCCCCCCCCCO)[C@@H](O)[C@H]1O		6.25 (≈ 3.32 µg/mL)	100 (≈ 53.1 µg/mL)	100	> 100	92.7	42.7				
CCCCCCCCCCCC(=O)NS(=O)(=O)OC[C@H]1O[C@@H](n2cnc3c(N)ncnc32)[C@H](O)[C@@H]1O		0.19 (≈ 0.1 µg/mL)	50 (≈ 26.4 µg/mL)	50	67.4	6.4	28.7		1.5	4.9	100 (≈ 52.9 µg/mL)
C#CCCCCCCCCC(=O)NS(=O)(=O)OC[C@H]1O[C@@H](n2cnc3c(N)ncnc32)[C@H](O)[C@@H]1O		1.56 (≈ 0.796 µg/mL)	50 (≈ 25.5 µg/mL)	50	> 100	> 100	9.7				
CCCCCCCCCOCC(=O)NS(=O)(=O)OC[C@H]1O[C@@H](n2cnc3c(N)ncnc32)[C@H](O)[C@@H]1O		0.098 (≈ 0.052 µg/mL)	25 (≈ 13.3 µg/mL)	25	> 100	> 100	8.7				
CCCCCCCCCCCCCCCCCC(=O)NS(=O)(=O)OC[C@H]1O[C@@H](n2cnc3c(N)ncnc32)[C@H](O)[C@@H]1O		100 (≈ 61.3 µg/mL)	100 (≈ 61.3 µg/mL)	> 100	2.4	0.5	0.1				
CCCCCCCCCCCCCC(=O)NS(=O)(=O)OC[C@H]1O[C@@H](n2cnc3c(N)ncnc32)[C@H](O)[C@@H]1O		0.39 (≈ 0.217 µg/mL)	50 (≈ 27.8 µg/mL)	100	10	1.4	0.9				
NCCCCCCCCCCCC(=O)NS(=O)(=O)OC[C@H]1O[C@@H](n2cnc3c(N)ncnc32)[C@H](O)[C@@H]1O		3.13 (≈ 1.7 µg/mL)	50 (≈ 27.2 µg/mL)	12.5	93.3	> 100	27.1				

Reference: ChEMBL document CHEMBL4765357, “Development of small-molecule inhibitors of fatty acyl-AMP and fatty acyl-CoA ligases in Mycobacterium tuberculosis” (Eur J Med Chem, 2020)
